This note sets out measurements from ChEMBL document CHEMBL4819036, “Hepatoprotective Glucosyloxybenzyl 2-Hydroxy-2-isobutylsuccinates from Pleione yunnanensis” (2021).

Molecules are shown by their SMILES.

One assay concerns HepG2. The assay is described as follows: Hepatoprotective activity against APAP-induced toxicity in human HepG2 cells assessed as cell survival rate at 10 uM after 48 hrs by MTT assay (reference value: 23 %). Type of assay: functional.
The test system of another assay is L02. The assay is described as follows: Hepatoprotective activity against D-GalN-induced toxicity in human HL-7702 cells assessed as cell survival rate at 10 uM preincubated for 48 hrs followed by D-GalN stimulation for 8 hrs by MTT assay (reference value: 33 %). Type of assay: functional. To be noted: time 56 hrs. The method in brief:
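Normal human HL-7702 hepatocytes were injured with D-galactosamine at 60 mM, with test compounds at 10 μM. Viability was measured by the MTT method as OD, and survival rate was expressed as a percentage of untreated control cells. Bicyclol at 10 μM served as the positive control. Statistics compared treated cells with the D-GalN model group.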

Turning to `CC(C)C[C@@](O)(CC(=O)OCc1ccc(O[C@@H]2O[C@H](CO)[C@@H](O)[C@H](O)[C@H]2O)cc1)C(=O)OCc1ccc(O[C@@H]2O[C@H](CO)[C@@H](O)[C@H](O)[C@H]2OCc2ccc(O)cc2)cc1`, the Activity in the assay with HepG2 is on record as 19%; with L02, 49%.
The matching figures for `COC(=O)c1cc(OC)c2c(c1-c1c(CO)cc(OC)c3c1OCO3)OCO2` [BICYCLOL]: 32% and 47%.
Regarding `CC(C)C[C@](O)(C(=O)OCc1ccc(O[C@@H]2O[C@H](CO)[C@@H](O)[C@H](O)[C@H]2O)cc1)[C@H](O)C(=O)OCc1ccc(O[C@@H]2O[C@H](CO)[C@@H](O)[C@H](O)[C@H]2O)cc1`, in the assay with HepG2, the Activity was 23%.
On to `CC(C)C[C@@](O)(CC(=O)OCc1ccc(O[C@@H]2O[C@H](CO)[C@@H](O)[C@H](O)[C@H]2O)cc1)C(=O)OCc1ccc(O[C@@H]2O[C@H](COCc3ccc(O)cc3)[C@@H](O)[C@H](O)[C@H]2O)cc1`, for which the Activity in the assay on HepG2 amounted to 28%; in the assay on L02, 55%.
In the case of `CC(C)C[C@](CC(=O)OCc1ccc(O[C@@H]2O[C@H](CO)[C@@H](O)[C@H](O)[C@H]2O)cc1)(O[C@@H]1O[C@H](CO)[C@@H](O)[C@H](O)[C@H]1OC(=O)/C=C/c1ccc(O[C@@H]2O[C@H](CO)[C@@H](O)[C@H](O)[C@H]2O)cc1)C(=O)OCc1ccc(O[C@@H]2O[C@H](CO)[C@@H](O)[C@H](O)[C@H]2O)cc1`, the Activity with HepG2 is 25%; in the assay on L02 it was 43%.
On to `COC(=O)C[C@](O)(CC(C)C)C(=O)OCc1ccc(O[C@@H]2O[C@H](CO)[C@@H](O)[C@H](O)[C@H]2O)cc1`, for which the results for the Activity in the assay with HepG2 and in the assay on L02 were 28% and 64%, respectively.
The matching figures for `CC(=O)OC[C@H]1O[C@@H](O[C@@](CC(=O)OCc2ccc(O[C@@H]3O[C@H](CO)[C@@H](O)[C@H](O)[C@H]3O)cc2)(CC(C)C)C(=O)OCc2ccc(O[C@@H]3O[C@H](CO)[C@@H](O)[C@H](O)[C@H]3O)cc2)[C@H](O)[C@@H](O)[C@@H]1O`: 14% and 39%.
As for `CC(C)C[C@](CC(=O)OCc1ccc(O[C@@H]2O[C@H](CO)[C@@H](O)[C@H](O)[C@H]2O)cc1)(O[C@@H]1O[C@H](CO)[C@@H](O)[C@H](O)[C@H]1O)C(=O)OCc1ccc(O[C@@H]2O[C@H](CO)[C@@H](O)[C@H](O)[C@H]2O)cc1`, in the assay on HepG2, the Activity is 35%.
`CC(C)C[C@@](O)(CC(=O)OCc1ccc(O[C@@H]2O[C@H](COCc3ccc(O)cc3)[C@@H](O)[C@H](O)[C@H]2O)cc1)C(=O)OCc1ccc(O[C@@H]2O[C@H](CO)[C@@H](O)[C@H](O)[C@H]2O)cc1`: the Activity in the assay on HepG2 turned out to be 27%; with L02, 60%.
As to `CC(C)C[C@](CC(=O)O)(O[C@@H]1O[C@H](CO)[C@@H](O)[C@H](O)[C@H]1O)C(=O)OCc1ccc(O[C@@H]2O[C@H](CO)[C@@H](O)[C@H](O)[C@H]2O)cc1`, the Activity with HepG2 amounted to 27%.
Consider `CC(C)C[C@@](O)(CC(=O)OCc1ccc(O[C@@H]2O[C@H](CO)[C@@H](O)[C@H](O)[C@H]2O)cc1)C(=O)OCc1ccc(O[C@@H]2O[C@H](CO[C@@H]3O[C@H](CO)[C@@H](O)[C@H](O)[C@H]3O)[C@@H](O)[C@H](O)[C@H]2O)cc1`, for which the Activity in the assay on HepG2 came out at 39%; in the assay with L02, 36%.
As to `CC(C)C[C@@](O)(CC(=O)OCc1ccc(O[C@@H]2O[C@H](CO)[C@@H](O)[C@H](O)[C@H]2O)cc1)C(=O)OCc1ccc(O[C@@H]2O[C@H](CO)[C@@H](O)[C@H](O)[C@H]2O)cc1`, the Activity with HepG2 amounted to 23%.
On the same count and under the same terms, in the case of `CC(C)C[C@@](O)(CC(=O)O)C(=O)OCc1ccc(O[C@@H]2O[C@H](CO)[C@@H](O)[C@H](O)[C@H]2O)cc1` it was 28%.
As for `CC(C)C[C@](CC(=O)OCc1ccc(O[C@@H]2O[C@H](COCc3ccc(O)cc3)[C@@H](O)[C@H](O)[C@H]2O)cc1)(O[C@@H]1O[C@H](CO)[C@@H](O)[C@H](O)[C@H]1O)C(=O)OCc1ccc(O[C@@H]2O[C@H](CO)[C@@H](O)[C@H](O)[C@H]2O)cc1`, the figures for the Activity in the assay on HepG2 and in the assay with L02 were 32% and 39%, respectively.
The matching figures for `CC(C)C[C@](CC(=O)OCc1ccc(O[C@@H]2O[C@H](CO)[C@@H](O)[C@H](O)[C@H]2O)cc1)(O[C@@H]1O[C@H](CO)[C@@H](O)[C@H](O)[C@H]1OC(=O)/C=C\c1ccc(O[C@@H]2O[C@H](CO)[C@@H](O)[C@H](O)[C@H]2O)cc1)C(=O)OCc1ccc(O[C@@H]2O[C@H](CO)[C@@H](O)[C@H](O)[C@H]2O)cc1`: 17% and 38%.
The like results for `CC(C)C[C@@](O)(CC(=O)OCc1ccc(O[C@@H]2O[C@H](CO[C@@H]3O[C@H](CO)[C@@H](O)[C@H](O)[C@H]3O)[C@@H](O)[C@H](O)[C@H]2O)cc1)C(=O)OCc1ccc(O[C@@H]2O[C@H](CO)[C@@H](O)[C@H](O)[C@H]2O)cc1` were, in that order, 28% and 38%.
The like results for `CC(C)C[C@](CC(=O)OCc1ccc(O[C@@H]2O[C@H](CO)[C@@H](O)[C@H](O)[C@H]2O)cc1)(O[C@@H]1O[C@H](CO)[C@@H](O)[C@H](O)[C@H]1OC(=O)/C=C/c1ccc(O)cc1)C(=O)OCc1ccc(O[C@@H]2O[C@H](CO)[C@@H](O)[C@H](O)[C@H]2O)cc1` were, in that order, 23% and 52%.
As to `CC(C)C[C@](CC(=O)OCc1ccc(O[C@@H]2O[C@H](CO)[C@@H](O)[C@H](O)[C@H]2O)cc1)(O[C@@H]1O[C@H](CO)[C@@H](O)[C@H](O)[C@H]1OC(=O)/C=C\c1ccc(O)cc1)C(=O)OCc1ccc(O[C@@H]2O[C@H](CO)[C@@H](O)[C@H](O)[C@H]2O)cc1`, the Activity in the assay with HepG2 was 21%; in the assay on L02, 39%.
